In the library only some 4.9% were active in any assay of this set; here they are far more common.
APP 5'UTR act: APP 5'UTR luciferase reporter activation | SH-SY5Y APP 5'UTR luciferase reporter, luminescence; zero percent = DMSO vehicle wells | activation, % at 2 µM | 190,000 tested, 1% active;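 active means activation above a set limit, based on mean plus 3 SD of controls, cut at about 140% in these data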
STAT3 activator: activators of IL-6 induced STAT3 signaling; U3A cells, IL-6 STAT3-luciferase reporter, luminescence; 100% = signal with IL-6 EC80 alone; 190,000 tested, 0.91% active; activation (% of control), % at 5.6 µM; AID 871;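 active means activation above the screen-wide mean of compound activation plus 3 SD, cut at about 130% in these data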;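 further: 0% = background luminescence of wells with medium and substrate only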
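System – human U3A cells carrying STAT3-luciferase construct · Probe or stimulus – Interleukin-6, 33 ng/mL · Schedule – compound 1 h, then IL-6 6 h at 37 °C · Signal – luminescence from STAT3-driven luciferase reporter · Evaluation – percent of IL-6-only median luminescence · Benchmarks – IL-6-only high control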
STAT1 activator: STAT1 signaling activation; NIH 3T3 STAT1-luciferase reporter, IFN-gamma, luminescence; 100% = IFN-gamma alone, no compound; activation (% of control), % at 5.5 µM; 200,000 tested, 2.6% active; AID 932;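 active means activation above the screen-wide mean activation plus 3 SD, cut at about 130% in these data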;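 further: raw ratio to IFN-gamma control signal so 100% means no change and 0% no light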
STAT3 inh-1: inhibitors of IL-6 induced STAT3 signaling; inhibition, % at 5.5 µM; U3A cells, IL-6 STAT3-luciferase reporter, luminescence; host cell line lacks STAT1; 190,000 tested, 0.89% active;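 active means inhibition above the mean inhibition across all screened compounds plus 3 SD, cut at about 44% in these data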;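 further: 0% = DMSO only wells and 100% = 100 µM nifuroxazide control wells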
NF-kB neuron act: raises NF-kB expression in human neuronal cells; NF-kB reporter expression; stronger effect = higher value; AID 1239; fold change at 12.5 µM; 190,000 tested, 1.6% active; in the data active means fold change above about 3.3
STAT1 inh: inhibitors of IFN-gamma induced STAT1 signaling; 200,000 tested, 0.35% active; NIH 3T3 STAT1-luciferase reporter, luminescence; inhibition, % at 5.5 µM; AID 920;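 active means inhibition above a set limit, the mean inhibition across all tested compounds plus 3 SD, cut at about 34% in these data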;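 further: 0% = IFN-gamma with DMSO and 100% = IFN-gamma with 300 µM nifuroxazide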
STAT3 inh-2: confirmation of STAT3 signaling inhibitors; shares compounds with STAT3 inh-1; U3A cells, IL-6 STAT3 luciferase reporter, luminescence; cell line lacks STAT1; inhibition, % at 5.7 µM; 1,200 tested, 45% active;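 active means inhibition above the hit cutoff computed for the primary STAT3 screen, cut at about 44% in these data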;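 further: 0% = IL-6 plus DMSO and 100% = IL-6 plus nifuroxazide control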
NFkB inh STAT3ct: counter-screen for STAT3 inhibitors: NF-kappaB inhibition | shares compounds with STAT3 inh-1 | HEK293T NF-kB luciferase reporter, TNF-alpha induced | inhibition, % at 5.7 µM | 1,200 tested, 36% active;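 active means inhibition above the mean of solvent-only control wells plus 3 SD, cutoff set per campaign, cut at about 13% in these data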;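 further: 0% = TNF-alpha with DMSO and 100% = TNF-alpha with MG high control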
STAT1 inh STAT3c: inhibits STAT1, counter-screen to STAT3 inhibitors. shares compounds with STAT3 inh-1. NIH 3T3 STAT1-luciferase reporter, IFN-gamma induced, luminescence. inhibition, % at 5.7 µM. 1,200 tested, 27% active;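 active means inhibition above the mean plus 3 SD of solvent-only control wells, limit set per screening run, cut at about 16% in these data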;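 further: 0% = DMSO with IFN-gamma and 100% = nifuroxazide control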
* = called active by the depositor; . = no result given.

SMILES | APP 5'UTR act | STAT3 activator | STAT1 activator | STAT3 inh-1 | NF-kB neuron act | STAT1 inh | STAT3 inh-2 | NFkB inh STAT3ct | STAT1 inh STAT3c
O=S(=O)(NCc1ccccc1Cl)c1cccs1 | 23 | 91 | 99 | 20 | 1.4 | 0 | . | . | .
N=c1cc(C2(O)CCCCC2)n2c(nc3ccccc32)s1 | 185* | 49 | 114 | 61* | 4.1* | -4 | 36 | 1 | -70
Clc1ccc(-c2cn3nc4c(nc3n2)CCCC4)cc1 | 191* | 60 | 113 | 51* | 2.1 | -14 | 42 | -12 | -78
CC1=C(C(=O)Nc2ccccc2)C(c2coc3ccccc3c2=O)C2=C(CCCC2=O)N1 (centres undefined) | 33 | 122 | 106 | -22 | 0.86 | -6 | . | . | .
Cc1nc2ccc(NS(=O)(=O)c3ccc4c(c3)OCCO4)cc2s1 | 11 | 41 | 78 | 71* | 0.82 | 24 | 67* | 26* | 28*
C[C@H]1C=C(C(=O)NCc2ccccc2)O[C@@H](OCc2ccc(CO)cc2)C1 | 17 | . | 107 | . | 1.1 | -6 | . | . | .
CCOC(=O)N1CCC(=NNC(=O)COc2cccc(C)c2)CC1 | 3 | 99 | 100 | 7 | 1.2 | -1 | . | . | .
C=CCn1c(SCC(=O)Nc2ccc3c(c2)OCO3)nnc1-c1ccccc1 | 4 | 94 | 93 | 11 | 1.6 | 8 | . | . | .
CCN(Cc1ccncc1)C(=O)c1ccccc1NS(=O)(=O)c1ccc(F)cc1 | -1 | 105 | 95 | -5 | 1.2 | 4 | . | . | .
CSCc1ccc(C(=O)NCc2ccc(C)cc2)cc1 | -1 | 108 | 106 | -12 | 1.2 | -6 | . | . | .
Cc1ccc(C(=O)Nc2nnc(SCC(=O)N3CCCc4ccccc43)s2)cc1 | 59 | 47 | 82 | 62* | 7.1* | 20 | 71* | 56* | 49*
Cc1nc(CN(C)C(=O)c2cc(COc3ccc4ncccc4c3)on2)cs1 | -5 | 42 | 74 | 71* | 0.9 | 27 | 62* | 19* | 24*
CC1=CN2C(=N)/C(=C/c3ccc([N+](=O)[O-])o3)C(=O)N=C2S1 | -48 | 109 | 101 | -11 | 1.8 | -1 | . | . | .
Cc1ccc(-c2nc3cc(C)ccc3o2)cc1 | 175* | 34 | 71 | 84* | 1.6 | 32 | 38 | 40* | 3
Cc1ccc2nc(-c3ccc(NC(=O)C4CCCO4)cc3)[nH]c2c1 (centres undefined) | 115 | 41 | 95 | 72* | 3.8* | 6 | 32 | -4 | -104
CCOC(=O)c1c(NC(=O)CSc2nnc(-c3c[nH]c4ccccc34)n2CCOC)sc2c1CCCCC2 | -11 | 109 | 96 | -11 | 0.56 | 4 | . | . | .
Brc1ccc(/C=N/Nc2ccc3ccccc3n2)cc1 | 30 | 99 | 126 | 2 | 3.3 | -28 | . | . | .
Cc1ccc(-c2cn3c(n2)CCCC3)cc1 | 22 | 97 | 98 | 8 | 1.4 | 4 | . | . | .
CC(=O)c1c(C)[nH]c(C(=O)OCc2ccc(F)cc2Cl)c1C | 26 | 64 | 97 | 48* | 0.94 | 1 | 54* | 2 | 6
Cc1nc(Nc2nc3ccccc3o2)nc2c1CCC2 | 125 | 45 | 93 | 70* | 3.7* | 8 | 28 | -7 | -66
Clc1ccc(OCCN2CCN(c3ncnc4sccc34)CC2)cc1 | -15 | 30 | 74 | 89* | 0.59 | 29 | 88* | 34* | 23*
O=C(Nc1cccc(S(=O)(=O)Nc2ccc(Cl)cc2)c1)c1ccc(Cl)nc1 | -2 | 33 | 74 | 79* | 0.59 | 28 | 81* | 27* | 23*
O=C(Nc1cccc(O)c1)c1noc2c1CCCCC2 | 114 | 31 | 91 | 83* | 3.1 | 9 | 72* | 29* | 6
O=C(CC1(c2ccc(Cl)cc2)C2CC3CC(C2)CC1C3)NCCO (centres undefined) | 1 | 100 | 101 | 6 | 1.4 | -2 | . | . | .
Cn1nc(CC(=O)Nc2ccc3c(c2)OCCO3)c2ccccc2c1=O | -5 | 34 | 76 | 83* | 0.6 | 26 | 78* | 34* | 28*
SMILES | APP 5'UTR act | STAT3 activator | STAT1 activator | STAT3 inh-1 | NF-kB neuron act | STAT1 inh | STAT3 inh-2 | NFkB inh STAT3ct | STAT1 inh STAT3c
CC(=O)NC1=NN(C(C)=O)C2(S1)C(=O)N(C(C)=O)c1ccc(C)cc12 (centres undefined) | 10 | 98 | 106 | 10 | 0.98 | -9 | . | . | .
O=C(Nc1ccccc1)c1ccc(CN2CCc3ccccc3C2)cc1 | 3 | 59 | 109 | 52* | 1.6 | -11 | 64* | 8 | -3
CC(OC(=O)c1cccs1)C(=O)NCC1CCCO1 (centres undefined) | -14 | 102 | 103 | 2 | 1.5 | -5 | . | . | .
COc1cc(N/N=C/c2ccccc2O)ncn1 | -41 | 83 | 108 | 19 | 2.8 | -9 | . | . | .
Cc1csc(N/N=C/c2ccccn2)n1 | 127 | 59 | 74 | 53* | 1.5 | 28 | 20 | 10 | -42
O=c1c(Cl)c(Cl)cnn1Cc1ccccc1Cl | -92 | 63 | 94 | 48* | 1.4 | 6 | 55* | 27* | 20*
Cc1ccc(-n2c3c(c(=O)[nH]c2=O)C(NS(=O)(=O)c2ccc(Cl)cc2)(C(F)(F)F)C(=O)N3)cc1 (centres undefined) | -3 | 96 | 91 | 4 | 1.3 | 9 | . | . | .
O=C(CCCOc1ccccc1)N1CCCCC1 | 103 | 62 | 101 | 48* | 2.1 | -1 | 7 | -8 | -74
COc1cc(CNCCc2ccccc2)cc(Cl)c1OCc1ccccc1 | -7 | 97 | 101 | 10 | 0.85 | -2 | . | . | .
O=C(CSc1nnc(-c2c[nH]c3ccccc23)o1)N1c2ccccc2CCc2ccccc21 | 2 | 63 | 99 | 49* | 0.48 | 1 | 29 | 1 | 2
COc1ccc(NC(=O)c2cc(-c3cccs3)on2)cc1OC | 15 | 94 | 109 | 11 | 1.5 | -9 | . | . | .
CCN(CC)CCCN(Cc1cc2cc3c(cc2[nH]c1=O)OCO3)C(=S)Nc1ccc(OC)cc1 | -19 | 107 | 111 | -8 | 1.1 | -13 | . | . | .
Cc1cc(NCCCn2ccnc2)n2ncc(-c3ccccc3)c2n1 | 102 | 37 | 76 | 74* | 0.92 | 27 | 21 | 25* | -57
Cc1ccc(-n2ncc3c(SCc4cccnc4)ncnc32)c(C)c1 | 14 | 40 | 80 | 75* | 1.4 | 21 | 68* | 4 | 6
CCN(CC(=O)Nc1ccc(NC(C)=O)cc1)C(=O)c1n[nH]c(=O)c2ccccc12 | 22 | 98 | 97 | 6 | 1.2 | 3 | . | . | .
COc1ccc(-c2nn(C)c(=O)c3ccccc23)cc1NC(=O)COc1ccc(C)cc1 | 10 | 46 | 86 | 65* | 0.98 | 16 | 49* | 10 | 13
COc1cc(/C=N/Nc2cccc3cccnc23)cc(OC)c1O | 36 | 99 | 112 | 3 | 2.5 | -14 | . | . | .
COc1cc(/C=N/Nc2ccc(C(F)(F)F)cn2)cc(OC)c1O | -6 | 63 | 100 | 48* | 0.94 | 0 | 27 | 0 | -3

Screening data as filed in PubChem.
